Assay results pooled from the literature.
Target: Mitogen-activated protein kinase kinase kinase 8 (MAP3K8, Homo sapiens, UniProt P41279)

| Structure (SMILES) | effect on | action | technique | tested at | measurement | value |
| --- | --- | --- | --- | --- | --- | --- |
| COc1cc2ncnc(Nc3ccc(Oc4ccccc4)c(C)c3C)c2cc1OC | enzyme activity | inhibitor |  | 1 µM | inhibition | -8% |
| CC(C)(O)[C@H]1CC[C@H](Nc2ccc3ncc(-c4cccc(C(F)(F)F)c4)n3n2)CC1 | enzyme activity | inhibitor |  | 1 µM | remaining activity | 107% |
| CC(C)(C)c1nc(-c2cccc(NS(=O)(=O)c3c(F)cccc3F)c2F)c(-c2ccnc(N)n2)s1 | enzyme activity | inhibitor | radiometric | 1 µM | remaining activity | 85% |
| O=C(Nc1cnn(-c2csc(C(=O)NC3COC3)c2)c1)Nc1ccccc1Cl | enzyme activity | inhibitor |  | 5 µM | remaining activity | 92.7% |
| O=C1NC(=O)c2cc(Nc3ccc(F)cc3)c(Nc3ccc(F)cc3)cc21 | cell-free assay |  |  | 0.5 µM | remaining signal | 96.3% |
| Cc1sc(C(=O)NC2COC2)cc1-n1cc(NC(=O)Nc2c(F)cccc2Cl)cn1 | enzyme activity | inhibitor |  | 10 µM | remaining activity | 105% |
| COc1cc2ncnc(Nc3ccc(Oc4ccccc4)cc3C)c2cc1OC | enzyme activity | inhibitor |  | 1 µM | inhibition | 33% |
| N#CCCc1ccc2c(c1)-c1[nH]c3ccc([N+](=O)[O-])cc3c1CC(=O)N2 | cell-free assay |  |  | 0.5 µM | remaining signal | 87.5% |
| CC/C(=N\NC(=O)NCc1cccc(O)c1)c1ccc(O)c(C)c1O | enzyme activity | inhibitor |  | 0.1 µM | inhibition | -1.8% |
| CCOc1cc(-c2nncn2C)ccc1Nc1ncc2cc(C)nc(NCC(C)(C)C)c2n1 | enzyme activity | inhibitor | FRET | 1 µM | inhibition | < 15% |
| O=C(CSc1nc2nccnc2c(=O)n1CCc1ccccc1)Nc1nccs1 | enzyme activity | inhibitor |  | 10 µM | inhibition | 5% |
| CCCS(=O)(=O)Nc1ccc(F)c(C(=O)c2c[nH]c3ncc(-c4ccc(Cl)cc4)cc23)c1F | enzyme activity | inhibitor |  | 1 µM | inhibition | < 10% |
| CS(=O)(=O)Nc1cccc(-c2csc(NC(=O)CSc3nc4nccnc4c(=O)n3CCc3ccccc3)n2)c1 | enzyme activity | inhibitor |  | 10 µM | inhibition | 4% |
| CC(C)(C)c1nc2c(s1)c1nc(N)ncc1c1ccc(NS(=O)(=O)c3c(F)cccc3F)c(F)c12 | enzyme activity | inhibitor | radiometric | 1 µM | remaining activity | 93% |
